Data set [1] concerns HCT-15. In words: Cytotoxicity against human HCT-15 cells assessed as reduction in cell viability incubated for 4 hrs by MTT assay. In kind it is functional, cell-based. The conditions noted are these: HCT-15, 4 h. (Formazan colour is commonly taken as a measure of viable cells.)
The subject of data set [2] is HCT-15. In words: Cytotoxicity against human HCT-15 cells assessed as reduction in cell viability. In kind it is functional, cell-based.
The nature of data set [3]: Cytotoxicity against multidrug resistance human U87 cells assessed as cell growth inhibition. In kind it is functional, cell-based, U-87MG ATCC. The conditions noted are these: U-87 MG.
A further data set has as its system PC-3. In words: Cytotoxicity against multidrug resistance human PC-3 cells assessed as cell growth inhibition. In kind it is functional, cell-based.
Another data set deals with SK-OV-3. Put plainly: Cytotoxicity against multidrug resistance human SK-OV-3 cells assessed as cell growth inhibition. In kind it is functional, cell-based.
A short description of data set [4]: Cytotoxicity against human BEAS-2B cells assessed as reduction in cell viability measured after 48 hrs by MTT assay. In kind it is toxicity, cell-based. The essentials:
(§1)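 Cells kept in medium with 10% FBS and 1% antibiotic–antimycotic at 37 °C, 5% CO2. Seeded at 3000–4000 cells/well, grown overnight, then given fresh medium with a range of concentrations (diluted from 10 mM DMSO stocks) for 48 h. MTT (0.5 mg/mL) added for 3–4 h at 37 °C. Formazan dissolved in DMSO and absorbance read at 570 nm.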

Data set [5] concerns SK-MEL-28. Put plainly: Induction of cell cycle arrest in human SK-MEL-28 cells assessed as accumulation of cells at G2/M phase at 4.13 uM incubated for 48 hrs by flow cytometry (reference value: 13.14%). In kind it is functional. (Flow cytometry measures light scatter and fluorescence of single cells or particles in a stream.)
The subject of data set [6] is SK-MEL-28. In words: Induction of cell cycle arrest in human SK-MEL-28 cells assessed as accumulation of cells at G0/G1 phase at 4.13 uM incubated for 48 hrs by flow cytometry (reference value: 79.59%). In kind it is functional.
The test system of a further data set is HCT-116. Put plainly: Cytotoxicity against human HCT-116 cells assessed as reduction in cell viability measured after 48 hrs by MTT assay. In kind it is functional, cell-based. The conditions noted are these: HCT-116, 48 h. The essentials: as §1
The next data set has as its system A549. Put plainly: Cytotoxicity against human A549 cells assessed as reduction in cell viability measured after 48 hrs by MTT assay. In kind it is functional, cell-based. The conditions noted are these: A549, 48 h. The essentials: as §1
In data set [7] the test system is SK-MEL-28. Put plainly: Induction of cell cycle arrest in human SK-MEL-28 cells assessed as accumulation of cells at S phase at 4.13 uM incubated for 48 hrs by flow cytometry (reference value: 6.34%). In kind it is functional.
A further data set relates to B16-F10. Put plainly: Cytotoxicity against mouse B16-F10 cells assessed as reduction in cell viability measured after 48 hrs by MTT assay. In kind it is functional, cell-based. As to conditions: B16-F10, 48 h. The essentials:
as §1

The subject of data set [8] is SK-MEL-28. Put plainly: Cytotoxicity against human SK-MEL-28 cells assessed as reduction in cell viability measured after 48 hrs by MTT assay. In kind it is functional, cell-based. As to conditions: SK-MEL-28, 48 h. The essentials:
as §1

In general, IC50 refers to the concentration that inhibits the measured activity by half. In the case of `COc1ccc(CC/N=C2/NC(=O)/C(=C\c3c[nH]c4ccc(Br)cc34)S2)cc1`, the IC50 with HCT-15 [1] and with HCT-15 [2] was 920 nM each time.

On to `O=C(Nc1ccncc1)C(=O)c1cn(Cc2ccc(Cl)cc2)c2ccccc12` [INDIBULIN], for which the 50% inhibitory concentration (IC50) in data set [3] worked out at 77 nM; in the data set with PC-3 it was 64 nM; in the data set on SK-OV-3 it was 36 nM.

For the molecule `CCN(CC)CCNC(=O)c1c(C)[nH]c(/C=C2\C(=O)Nc3ccc(F)cc32)c1C` [SUNITINIB], in data set [4], the half-maximal inhibitory concentration (IC50) at 48 h came to 6090 nM. For the same molecule, the Activity with SK-MEL-28 [5] came out at 17.92%; with SK-MEL-28 [6], 76.33%; in the data set with SK-MEL-28 [7] it was 5.09%. The IC50 was found to be 10700 nM in the data set on HCT-116, 5730 nM in the data set on A549, 15400 nM with B16-F10 and 4130 nM in the data set on SK-MEL-28 [8].
